Assays:
Rattus norvegicus [1] = experiment: Effect on liver weight in rat at 50 mg/kg/day administered for 16 days measured 24 hrs after last drug dosage relative to total body weight (reference value: 4.22 +/- 0.29%); type: ADME, organism-based; details: in vivo
Rattus norvegicus [2] = experiment: Effect on spleen weight in rat at 50 mg/kg/day administered for 16 days measured 24 hrs after last drug dosage relative to total body weight (reference value: 0.55 +/- 0.12%); type: ADME, organism-based; details: in vivo
Rattus norvegicus [3] = experiment: Hypocholesterolemic activity in rat assessed as [14C]cholesterol level in urine at 10 mg/kg/day administered for 1 week measured after 22 hrs on day 7 by scintillation counting analysis (reference value: 0.14 +/- 0.06%); type: functional
Outline: (§1)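 Male rats were dosed orally for 1 week (10 mg/kg/day) or with 1% CMC. On day 7 they received 5 μCi [4-14C]cholesterol orally and were killed after 22 hr. Organs were homogenized (10% in water); 0.1-cc aliquots of homogenate, urine, blood or feces were digested with Protosol. Samples were counted in toluene/Triton X-100 (2:1) scintillant with 0.4% PPO and 0.01% POPOP. Results are % of dose per tissue, N = 6.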

Rattus norvegicus [4] = experiment: Effect on vas deferens and epididymis weight in rat at 50 mg/kg/day administered for 16 days measured 24 hrs after last drug dosage relative to total body weight (reference value: 0.22 +/- 0.04%); type: ADME, organism-based; details: in vivo
Rattus norvegicus [5] = experiment: Effect on testes weight in rat at 5 mg/kg/day administered for 16 days measured 24 hrs after last drug dosage relative to total body weight (reference value: 1.08 +/- 0.08%); type: ADME, organism-based, Testis; details: in vivo
Rattus norvegicus [6] = experiment: Hypocholesterolemic activity in Sprague-Dawley rat assessed as serum cholesterol level at 50 mg/kg/day, po administered via intubation measured on day 4 by Liebermann-Burchard reaction (reference value: 100 +/- 7%); type: functional
Rattus norvegicus [7] = experiment: Effect on vesicular gland weight in rat at 10 mg/kg/day administered for 16 days measured 24 hrs after last drug dosage relative to total body weight (reference value: 0.10 to 0.11%); type: ADME, organism-based; details: in vivo
Rattus norvegicus [8] = experiment: Effect on food intake in rat at 5 mg/kg/day measured during second week (reference value: 23.4 +/- 1.8 gms); type: ADME, organism-based; details: in vivo
Outline: (§2)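 Male rats dosed orally at 1, 5, 10 or 50 mg/kg/day in 1% CMC. Average food intake in grams per rat per week measured over a 2-week period, first and second weeks reported separately. N = 8, Student's t test against the 1% CMC control.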

Rattus norvegicus [9] = experiment: Hypocholesterolemic activity in rat assessed as [14C]cholesterol level in brain at 10 mg/kg/day administered for 1 week measured after 22 hrs on day 7 by scintillation counting analysis (reference value: 0.12 +/- 0.04%); type: functional; outline: as §1
Rattus norvegicus [10] = experiment: Hypocholesterolemic activity in Sprague-Dawley rat assessed as serum cholesterol level at 10 mg/kg/day, po administered via intubation measured on day 16 by Liebermann-Burchard reaction (reference value: 100%); type: functional
Rattus norvegicus [11] = experiment: Effect on protein content in rat liver at 10 mg/kg/day administered for 16 days (reference value: 100 +/- 6%); type: ADME, organism-based; details: in vivo, 384 h
Rattus norvegicus [12] = experiment: Hypocholesterolemic activity in Sprague-Dawley rat assessed as serum cholesterol level at 1 mg/kg/day, po administered via intubation measured on day 10 by Liebermann-Burchard reaction (reference value: 100 +/- 7%); type: functional
Rattus norvegicus [13] = experiment: Effect on body weight in rat at 1 mg/kg/day administered for 16 days measured on day 16 (reference value: 233 +/- 16 gms); type: ADME, organism-based; details: in vivo, 384 h
Outline: (§3)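 Male Sprague-Dawley rats with chow and water ad libitum. Compound suspended in 1% CMC-water and given orally by intubation needle at 11:00 a.m., 1, 5, 10 or 50 mg/kg/day, for 16 days. Body weight (g) recorded on days 0, 7 and 16. N = 8.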

Rattus norvegicus [14] = experiment: Hypocholesterolemic activity in Sprague-Dawley rat assessed as serum cholesterol level at 5 mg/kg/day, po administered via intubation measured on day 16 by Liebermann-Burchard reaction (reference value: 100 +/- 8%); type: functional
Rattus norvegicus [15] = experiment: Hypocholesterolemic activity in rat assessed as [14C]palmitic acid level in feces at 10 mg/kg/day administered for 1 week measured after 22 hrs on day 7 by scintillation counting analysis (reference value: 75.52 +/- 6.21%); type: functional
Outline: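 Male Sprague-Dawley rats on lab chow dosed orally once daily for 1 week at 10 mg/kg/day, suspended in 1% CMC, or given vehicle alone. On day 7, 5 μCi [1-14C]palmitic acid given orally. Killed after 22 hr; organs made into 10% water homogenates. Aliquots of 0.1 cc of homogenate, urine, blood or feces were digested and scintillation counted. Output is % of dose per tissue, N = 6.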

Rattus norvegicus [16] = experiment: Effect on vesicular gland weight in rat at 1 mg/kg/day administered for 16 days measured 24 hrs after last drug dosage relative to total body weight (reference value: 0.10 +/- 0.04%); type: ADME, organism-based; details: in vivo
Rattus norvegicus [17] = experiment: Hypocholesterolemic activity in Sprague-Dawley rat assessed as serum cholesterol level at 50 mg/kg/day, po administered via intubation measured on day 10 by Liebermann-Burchard reaction (reference value: 100 +/- 7%); type: functional
Rattus norvegicus [18] = experiment: Hypocholesterolemic activity in rat assessed as [14C]cholesterol level in feces at 10 mg/kg/day administered for 1 week measured after 22 hrs on day 7 by scintillation counting analysis (reference value: 15.50 +/- 5.24%); type: functional; outline: as §1
Rattus norvegicus [19] = experiment: Hypocholesterolemic activity in Sprague-Dawley rat assessed as serum cholesterol level at 1 mg/kg/day, po administered via intubation measured on day 16 by Liebermann-Burchard reaction (reference value: 100 +/- 8%); type: functional
Rattus norvegicus [20] = experiment: Effect on food intake in rat at 10 mg/kg/day measured during second week (reference value: 23.4 +/- 1.8 gms); type: ADME, organism-based; details: in vivo; outline: as §2
Rattus norvegicus [21] = experiment: Effect on DNA content in rat liver at 10 mg/kg/day administered for 16 days (reference value: 100 +/- 25%); type: ADME, organism-based; details: in vivo, 384 h
Rattus norvegicus [22] = experiment: Hypocholesterolemic activity in rat assessed as [14C]cholesterol recover at 10 mg/kg/day administered for 1 week measured after 22 hrs on day 7 by scintillation counting analysis (reference value: 99.11%); type: functional; outline: as §1
Rattus norvegicus [23] = experiment: Effect on body weight in rat at 50 mg/kg/day administered for 16 days measured on day 7 (reference value: 173 +/- 12 gms); type: ADME, organism-based; details: in vivo, 384 h; outline: as §3
Rattus norvegicus [24] = experiment: Effect on testes weight in rat at 1 mg/kg/day administered for 16 days measured 24 hrs after last drug dosage relative to total body weight (reference value: 1.08 +/- 0.08%); type: ADME, organism-based, Testis; details: in vivo
Rattus norvegicus [25] = experiment: Effect on spleen weight in rat at 1 mg/kg/day administered for 16 days measured 24 hrs after last drug dosage relative to total body weight (reference value: 0.55 +/- 0.12%); type: ADME, organism-based; details: in vivo
Rattus norvegicus [26] = experiment: Effect on body weight in rat at 5 mg/kg/day administered for 16 days measured on day 7 (reference value: 173 +/- 12 gms); type: ADME, organism-based; details: in vivo, 384 h; outline: as §3
Rattus norvegicus [27] = experiment: Effect on heart weight in rat at 10 mg/kg/day administered for 16 days measured 24 hrs after last drug dosage relative to total body weight (reference value: 0.37 to 0.43%); type: ADME, organism-based; details: in vivo
Rattus norvegicus [28] = experiment: Effect on kidney weight in rat at 10 mg/kg/day administered for 16 days measured 24 hrs after last drug dosage relative to total body weight (reference value: 0.92 to 0.96%); type: ADME, organism-based; details: in vivo

Cc1ccc(OCC(=O)COc2ccc(C)cc2)cc1
Activity (Rattus norvegicus [1]): 4.57%
Activity (Rattus norvegicus [2]): 0.4%
Activity (Rattus norvegicus [3]): 0.94%
Activity (Rattus norvegicus [4]): 0.25%
Activity (Rattus norvegicus [5]): 1.03%
Activity (Rattus norvegicus [6]): 86%
Activity (Rattus norvegicus [7]): 0.11%
Activity (Rattus norvegicus [8]): 28.8 g
Activity (Rattus norvegicus [9]): 0.16%
Activity (Rattus norvegicus [10]): 58%
Activity (Rattus norvegicus [11]): 102%
Activity (Rattus norvegicus [12]): 71%
Activity (Rattus norvegicus [13]): 234 g
Activity (Rattus norvegicus [14]): 56%
Activity (Rattus norvegicus [15]): 63.52%
Activity (Rattus norvegicus [16]): 0.19%
Activity (Rattus norvegicus [17]): 46%
Activity (Rattus norvegicus [18]): 22.1%
Activity (Rattus norvegicus [19]): 46%
Activity (Rattus norvegicus [20]): 28.6 g
Activity (Rattus norvegicus [21]): 81%
Activity (Rattus norvegicus [22]): 99.94%
Activity (Rattus norvegicus [23]): 171 g
Activity (Rattus norvegicus [24]): 1.12%
Activity (Rattus norvegicus [25]): 0.43%
Activity (Rattus norvegicus [26]): 168 g
Activity (Rattus norvegicus [27]): 0.38%
Activity (Rattus norvegicus [28]): 0.93%

Source: ChEMBL document CHEMBL3272327, “Hypocholesterolemic activity of 1,3-bis(substituted phenoxy)-2-propanones” (J Med Chem, 1976)
